Published values from different studies.
Each line is one published result; the experiments were not run side by side.
ABL1 phosphorylated: Tyrosine-protein kinase ABL1, phosphorylated (ABL1, Homo sapiens, UniProt P00519)
ABL1 non-phosphorylated: Tyrosine-protein kinase ABL1, non-phosphorylated (ABL1, Homo sapiens, UniProt P00519)
ABL1 Q252H: Tyrosine-protein kinase ABL1 (ABL1, Homo sapiens, UniProt P00519, Q252H)
ABL1 Q252H non-phosphorylated: Tyrosine-protein kinase ABL1, non-phosphorylated (ABL1, Homo sapiens, UniProt P00519, Q252H)
ABL1 E255K phosphorylated: Tyrosine-protein kinase ABL1, phosphorylated (ABL1, Homo sapiens, UniProt P00519, E255K)
ABL1 F317L non-phosphorylated: Tyrosine-protein kinase ABL1, non-phosphorylated (ABL1, Homo sapiens, UniProt P00519, F317L)
ABL1 Q252H phosphorylated: Tyrosine-protein kinase ABL1, phosphorylated (ABL1, Homo sapiens, UniProt P00519, Q252H)
ABL1 H396P phosphorylated: Tyrosine-protein kinase ABL1, phosphorylated (ABL1, Homo sapiens, UniProt P00519, H396P)
ABL1 F317I: Tyrosine-protein kinase ABL1 (ABL1, Homo sapiens, UniProt P00519, F317I)
ABL1 F317I non-phosphorylated: Tyrosine-protein kinase ABL1, non-phosphorylated (ABL1, Homo sapiens, UniProt P00519, F317I)
ABL1 F317L phosphorylated: Tyrosine-protein kinase ABL1, phosphorylated (ABL1, Homo sapiens, UniProt P00519, F317L)

C[C@H]1CCN(c2nccc(-c3cnn4ncccc34)n2)C1
remaining binding (ABL1 phosphorylated; binding; 1 µM): 59%

CNC(=O)[C@@H]1CC[C@@H](n2c(-c3ccc4cnccc4c3)nc3ccc(C(=O)NCc4cccc(C(N)=O)c4)cc32)C1
remaining binding (Tyrosine-protein kinase ABL1, non-phosphorylated (ABL1, Homo sapiens, UniProt P00519, T315I); binding; competition with immobilised ligand; 1 µM): 100%

CC1CCCN1c1nccc(-c2cnn3ncccc23)n1 (stereo not shown)
remaining binding (ABL1 non-phosphorylated; binding; competition with immobilised ligand; 1 µM): 97%

COc1cnc(Nc2cccc(S(N)(=O)=O)c2)nc1N1CCN(c2ccccc2)C(=O)C1
remaining binding (ABL1 phosphorylated; binding; competition with immobilised ligand; 1 µM): 93%

c1cnn2ncc(-c3ccnc(N4CCC45COC5)n3)c2c1
remaining binding (ABL1 Q252H; binding; 1 µM): 69%

Nc1ncc2c(n1)-c1c([nH]c3ccc(C#CC4CC4)cc13)CCCC2
remaining binding (ABL1 Q252H non-phosphorylated; binding; competition with immobilised ligand; 1 µM): 93%

N#Cc1ccccc1CSc1nnc2c(n1)[nH]c1ccccc12
remaining binding (ABL1 E255K phosphorylated; binding; competition with immobilised ligand; 10 µM): 85%

N#Cc1ccc(Nc2ccc3[nH]c(=O)[nH]c3c2)c(Cl)c1
remaining binding (ABL1 F317L non-phosphorylated; cell-free assay; competition with immobilised ligand; 1 µM): 100%

CCN1CCN(Cc2ccc(C(=O)Nc3ccc(C)c(Oc4ccc5c(c4)CC(=O)N5)c3)cc2C(F)(F)F)CC1
remaining binding (Tyrosine-protein kinase ABL1, phosphorylated (ABL1, Homo sapiens, UniProt P00519, Y253F); binding; competition with immobilised ligand; 1 µM): 38%

CN(C)c1nccc(-c2cnc3ncccn23)n1
remaining binding (ABL1 Q252H; binding; 1 µM): 72%

COc1ncc2cc3ccccc3nc2c1C#N
remaining binding (ABL1 Q252H phosphorylated; cell-free assay; competition with immobilised ligand; 5 µM): 99%

C[C@@H](c1ccc(-n2cnc3c(N)ncnc32)cc1)N1CCc2nn(C)c(Cc3ccccc3)c2C1=O
remaining binding (ABL1 Q252H phosphorylated; binding; competition with immobilised ligand; 0.1 µM): 72%

Cc1cnn2ncc(-c3ccnc(N(C)C)n3)c2c1
remaining binding (ABL1 phosphorylated; binding; 1 µM): 81%

O=C(NCC1CCOCC1)c1n[nH]cc1NC(=O)c1c(F)cccc1F
remaining binding (ABL1 E255K phosphorylated; binding; competition with immobilised ligand; 1 µM): 88%

CN(C)c1nccc(-c2cnn3ncccc23)n1
remaining binding (Tyrosine-protein kinase ABL1 (ABL1, Homo sapiens, UniProt P00519, H396P); binding; 1 µM): 89%

O=C(Nc1c[nH]nc1C(=O)NC1CCNCC1)c1cc(F)cc(F)c1
remaining binding (ABL1 F317L non-phosphorylated; binding; competition with immobilised ligand; 1 µM): 100%

COC(=O)Nc1nc2ccc(C(=O)c3ccccc3)cc2[nH]1
remaining binding (ABL1 non-phosphorylated; cell-free assay; competition with immobilised ligand; 10 µM): 2%

O=C(c1ccc(Nc2ncc(Cl)c(-c3cc4ccccc4s3)n2)cc1)N1CCC(N2CCCC2)CC1
remaining binding (ABL1 H396P phosphorylated; binding; competition with immobilised ligand; 1 µM): 13%

CN(c1nccc(-c2cnn3ncccc23)n1)C1CC1
remaining binding (ABL1 F317I; binding; 1 µM): 100%

O=C(O)[C@@H]1[C@@H](Cn2nnc3ccccc3c2=O)CC[C@H]1C(=O)c1ccc(OCCC2CCOCC2)cc1
remaining binding (ABL1 F317I non-phosphorylated; binding; competition with immobilised ligand; 1 µM): 82%

Cc1cnc(Nc2ccc(C(=O)N3CCC(N4CCCC4)CC3)cc2)nc1-c1cc2ccccc2s1
remaining binding (ABL1 Q252H non-phosphorylated; binding; competition with immobilised ligand; 1 µM): 1.1%

c1cncc(-c2cccc(Nc3nccc(NC4CCCCC4)n3)c2)c1
remaining binding (ABL1 F317L phosphorylated; binding; competition with immobilised ligand; 10 µM): 61%

O=C(NCCCN1CCOCC1)c1ccc(Nc2nccc(-c3cc4ccccc4s3)n2)cc1
remaining binding (ABL1 Q252H non-phosphorylated; binding; competition with immobilised ligand; 1 µM): 34%

C=CC(=O)N1CCC(C(=O)NCC(=O)N2CCN(c3nc(-c4cnc(N)nc4C(F)F)nc(N4CCOCC4)n3)CC2)CC1
remaining binding (ABL1 Q252H non-phosphorylated; binding; competition with immobilised ligand; 1 µM): 94%

CN(C)c1ncnc(-c2ccc3nc(Nc4cc(CN5CCN(C(=O)CC(F)(F)F)CC5)ccn4)[nH]c3c2)c1Cl
remaining binding (ABL1 E255K phosphorylated; binding; competition with immobilised ligand; 1 µM): 49%

O=C(c1ccc(Nc2ncc(Cl)c(-c3ccc(Cl)s3)n2)cc1)N1CCC(N2CCCC2)CC1
remaining binding (Tyrosine-protein kinase ABL1, phosphorylated (ABL1, Homo sapiens, UniProt P00519, T315I); binding; competition with immobilised ligand; 1 µM): 1.1%

N[C@H]1CCN(c2nccc(-c3cnn4ncccc34)n2)C1
remaining binding (Tyrosine-protein kinase ABL1 (ABL1, Homo sapiens, UniProt P00519, Y253F); binding; 1 µM): 53%

CN(c1ccnc(CNc2nc(Nc3ccc4c(c3)CC(=O)N4)ncc2C(F)(F)F)n1)S(C)(=O)=O
remaining binding (Tyrosine-protein kinase ABL1, phosphorylated (ABL1, Homo sapiens, UniProt P00519, F317I); binding; 1 µM): 79%

COc1cnc(Nc2cccc(S(N)(=O)=O)c2)nc1N1CCN(c2ccccc2)CC1
remaining binding (ABL1 H396P phosphorylated; binding; competition with immobilised ligand; 1 µM): 87%

CCS(=O)(=O)c1cc2cc(C[C@](O)(CC(C)(C)c3ccc(F)cc3C(N)=O)C(F)(F)F)[nH]c2cn1
remaining binding (ABL1 F317L phosphorylated; cell-free assay; competition with immobilised ligand; 1 µM): 90%

O=C(c1ccc(Nc2nccc(-c3cc4ccccc4s3)n2)cc1)N1CCC(N2CCCC2)CC1
remaining binding (ABL1 non-phosphorylated; binding; competition with immobilised ligand; 1 µM): 18%

CC(=O)N1CCC(c2ccc(C(=O)NC(=N)N)cc2C(F)(F)F)CC1
remaining binding (ABL1 Q252H phosphorylated; cell-free assay; competition with immobilised ligand; 1 µM): 100%

CN1CCN(c2ccc(Nc3nccc(-c4ccccc4)n3)cc2C(F)(F)F)CC1
remaining binding (ABL1 F317I; binding; 10 µM): 100%

CNC(=O)c1ccc(Nc2ncc(C(F)(F)F)c(NCc3nccnc3N(C)S(C)(=O)=O)n2)cc1
remaining binding (ABL1 non-phosphorylated; cell-free assay; competition with immobilised ligand; 0.1 µM): 88%

O=C(NCCCN1CCOCC1)c1ccc(Nc2ncc(Cl)c(-c3ccc(Cl)s3)n2)cc1
remaining binding (ABL1 non-phosphorylated; binding; competition with immobilised ligand; 1 µM): 26%

CN(C(=O)c1ccccc1)c1cc(N(C)c2ccc3c(c2)CCc2ccc(C(=O)NCCN4CCOCC4)cc2C3=O)ccc1F
remaining binding (ABL1 F317I non-phosphorylated; binding; competition with immobilised ligand; 1 µM): 79%

CN1CCN(c2ccc(Nc3nccc(-c4cccc([N+](=O)[O-])c4)n3)cc2C(F)(F)F)CC1
remaining binding (Tyrosine-protein kinase ABL1 (ABL1, Homo sapiens, UniProt P00519, M351T); binding; 10 µM): 2.7%
